A short description of data set [1]: AUC (0 to t) in CD-1 mouse plasma at 25 mg/kg, INH using nebulizer measured at 0.25 to 24 hrs. It counts as ADME, organism-based. Also on record: time lower 0.25 hrs, dose 25 mg/kg, time upper 24 hrs, route inh. As to conditions: in vivo, inhaled_or_intranasal. The gist of the method: (§1)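 Male outbred CD-1 mice, 4 weeks old. Compound in a DOPS liposomal formulation (1 mM DOPS final), 25 mg/kg by nebulizer inhalation. Mice euthanized at 0.25, 0.5, 1, 2, 4, 8 and 24 h for heart blood (EDTA plasma), bronchoalveolar lavage and lung homogenate. ELF levels derived from BALF by urea method; non-compartmental PK analysis.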

Data set [2] concerns SARS-CoV-2. Nature of the data set: Antiviral activity against SARS-CoV-2-alphaB.1.1.7 infected in human A549 cells expressing ACE2 and TMPRSS2 assessed as reduction in cytopathic effect pre-infected with virus on day 0 followed by compound addition on day 1 and measured after 4 days post infection by MTS assay. In kind it is functional, organism-based. The conditions noted are these: Severe acute respiratory syndrome coronavirus 2, alphaB.1.1.7, A549.

Data set [3] is described as follows: Observed apparent volume of distribution in CD-1 mouse plasma at 100 mg/kg, po measured at 0.5 to 3 hrs. It counts as ADME, organism-based. As to conditions: in vivo, time 0.5-3 hrs. In a few lines:
(§2)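 Male CD-1 mice, 4 weeks old, given 100 mg/kg by intragastric gavage in DOPS liposomal formulation (1 mM DOPS final). Tail-vein blood sampled at 0.5, 1 and 3 h; terminal heart blood, BALF and lungs at 5 h. EDTA plasma kept at −80 °C until analysis; parameters by non-compartmental analysis.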

The test system of data set [4] is SARS-CoV-2. As to the kind of experiment: Antiviral activity against SARS-CoV-2-GHB-03021/2020 infected in African green monkey Vero E6 cells assessed as reduction in cytopathic effect pre-infected with virus on day 0 followed by compound addition on day 1 and measured after 4 days post infection in presence of CP-100356 by MTS assay. In kind it is functional, organism-based. The conditions noted are these: Severe acute respiratory syndrome coronavirus 2, GHB-03021/2020, Vero C1008.

A short description of data set [5]: Cmax in CD-1 mouse lung at 25 mg/kg, INH using nebulizer measured at 0.25 to 24 hrs. In kind it is ADME, organism-based. Also on record: dose 25 mg/kg, time 0.25-24 hrs, route inh. As to conditions: inhaled or intranasal. The gist of the method: as §1
The nature of data set [6]: MRT in CD-1 mouse plasma at 100 mg/kg, po measured at 0.5 to 3 hrs. It counts as ADME, organism-based. As to conditions: in vivo, time 0.5-3 hrs. The gist of the method: as §2
Data set [7] in a line: Tmax in CD-1 mouse plasma at 100 mg/kg, po measured at 0.5 to 3 hrs. In kind it is ADME, organism-based. As to conditions: in vivo, time 0.5-3 hrs. In a few lines:
as §2

The next data set relates to Vero C1008. Nature of the data set: Cytotoxicity against African green monkey Vero E6 cells assessed as reduction in cell viability. The conditions noted are these: chlorocebus sabaeus. In kind it is toxicity, cell-based. The gist of the method: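 VeroE6-eGFP cells maintained in DMEM with 10% FBS and G418. Compound toxicity measured without virus by standard MTS assay in parallel with the antiviral test. At least two independent dose–response curves.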

The nature of data set [8]: Observed apparent volume of distribution in CD-1 mouse plasma at 25 mg/kg, INH using nebulizer measured at 0.25 to 24 hrs. It counts as ADME, organism-based. As to conditions: in vivo, inhaled_or_intranasal, time 0.25-24 hrs. In a few lines:
as §1

Data set [9] is described as follows: AUC (0 to t) in CD-1 mouse plasma at 100 mg/kg, po measured at 0.5 to 3 hrs. As to conditions: in vivo. In kind it is ADME, organism-based. Set-up: time lower 0.5 hrs, dose 100 mg/kg, time upper 3 hrs, route po. The gist of the method:
as §2

Data set [10] is described as follows: Apparent oral clearance in CD-1 mouse plasma at 25 mg/kg, INH using nebulizer measured at 0.25 to 24 hrs. In kind it is ADME, organism-based. As to conditions: time 0.25-24 hrs. In a few lines:
as §1

The nature of data set [11]: Cmax in CD-1 mouse BALF at 25 mg/kg, INH using nebulizer measured at 5 hrs. Set-up: time 5 hrs, dose 25 mg/kg, route inh. In kind it is ADME, organism-based, Bronchoalveolar lavage. As to conditions: in vivo, inhaled_or_intranasal.
Data set [12] is described as follows: AUC (0 to t) in CD-1 mouse BALF at 25 mg/kg, INH using nebulizer measured at 5 hrs. Set-up: dose 25 mg/kg, time 5 hrs, route inh. The conditions noted are these: in vivo, inhaled_or_intranasal. In kind it is ADME, organism-based, Bronchoalveolar lavage.
Data set [13] in a line: AUC (0 to t) in CD-1 mouse Epithelial lining fluid at 25 mg/kg, INH using nebulizer measured at 0.25 to 24 hrs. The conditions noted are these: in vivo, inhaled_or_intranasal. It counts as ADME, organism-based. Set-up: time upper 24 hrs, dose 25 mg/kg, time lower 0.25 hrs, route inh. The gist of the method: as §1
Data set [14] in a line: Cmax in CD-1 mouse plasma at 100 mg/kg, po measured at 0.5 to 3 hrs. It counts as ADME, organism-based. Also on record: time 0.5-3 hrs, dose 100 mg/kg, route po. The conditions noted are these: in vivo. In a few lines:
as §2

Data set [15] deals with SARS-CoV-2. Nature of the data set: Antiviral activity against SARS-Cov2 […] infected in Calu-3 cells assessed as reduction in viral particle release measured after 24 hrs. As to conditions: Severe acute respiratory syndrome coronavirus 2, Calu-3, 24 h. In kind it is functional, organism-based.
Data set [16] has as its system SARS-CoV-2. Nature of the data set: Antiviral activity against SARS-CoV-2-BetaCoV/belgium/GHB-03021/2020 infected in human Huh-7 cells assessed as reduction in cytopathic effect pre-infected with virus on day 0 followed by compound addition on day 1 and measured after 4 days post infection by MTT assay. In kind it is functional, organism-based. The conditions noted are these: Severe acute respiratory syndrome coronavirus 2, BetaCoV/belgium/GHB-03021/2020, Huh-7.

Data set [17] in a line: Tmax in CD-1 mouse plasma at 25 mg/kg, INH using nebulizer measured at 0.25 to 24 hrs. In kind it is ADME, organism-based. As to conditions: in vivo, inhaled_or_intranasal, time 0.25-24 hrs. The gist of the method:
as §1

The nature of data set [18]: Cmax in CD-1 mouse Epithelial lining fluid at 25 mg/kg, INH using nebulizer measured at 0.25 to 24 hrs. It counts as ADME, organism-based. Also on record: time lower 0.25 hrs, dose 25 mg/kg, time upper 24 hrs, route inh. The conditions noted are these: in vivo, inhaled_or_intranasal. In a few lines: as §1
A short description of data set [19]: Cmax in CD-1 mouse plasma at 25 mg/kg, INH using nebulizer measured at 0.25 to 24 hrs. As to conditions: in vivo, inhaled_or_intranasal. Set-up: dose 25 mg/kg, time 0.25-24 hrs, route inh. It counts as ADME, organism-based. The gist of the method:
as §1

A short description of data set [20]: Half life in CD-1 mouse plasma at 100 mg/kg, po measured at 0.5 to 3 hrs. It counts as ADME, organism-based. As to conditions: in vivo, time 0.5-3 hrs. In a few lines: as §2
Data set [21] can be described thus: Oral bioavailability in CD-1 mouse at 100 mg/kg measured at 0.5 to 3 hrs. In kind it is ADME, organism-based. The conditions noted are these: in vivo, time 0.5-3 hrs. The gist of the method:
as §2

The test system of data set [22] is SARS-CoV-2. Nature of the data set: Antiviral activity against SARS-Cov2 […] infected in Calu-3 cells assessed as viral plaque reduction. In kind it is functional, organism-based. As to conditions: Severe acute respiratory syndrome coronavirus 2, Calu-3.

The results in this text go back to ChEMBL document CHEMBL5108058 (J Med Chem, 2022).

For the compound `CC(C)(C)OC(=O)Nc1cccn([C@@H](CC2CC2)C(=O)N[C@@H](C[C@@H]2CCNC2=O)C(=O)C(=O)NCc2ccccc2)c1=O`, the AUCt in data set [1] turned out to be 2.89663 µg·h/mL; in [9] it was 1.06149 µg·h/mL; in data set [12], 5.1622 µg·h/mL; in [13], 1042.34 µg·h/mL. The EC50 with SARS-CoV-2 [2] was 0.84 µM; in the data set with SARS-CoV-2 [4] it was 1.3 µM; in the data set with SARS-CoV-2 [15] it was 2.4 µM; in the data set with SARS-CoV-2 [16] it was 3.4 µM. For the same compound, the Vz/F in data set [3] turned out to be 131.34 L/kg; in data set [8], 141.07 L/kg. Also, the Cmax in data set [5] came to 262000 ng/g; in data set [11], 2330.33 ng/mL; in data set [14], 357 ng/mL; in [18], 433520 ng/mL; in [19] it was 236.47 ng/mL. Besides, in [6], the MRT was determined as 2.57 h. Moreover, the Tmax in data set [7] was 2.5 h; in data set [17], 0.33 h. Also, the CC50 with Vero C1008 was over 100 µM. Besides, the CL/F in data set [10] is 83.9 mL/min/kg. Also, the t1/2 in data set [20] worked out at 1.3 h. Further, in data set [21], the bioavailability was determined as 17%.

With `CC(C)(C)OC(=O)Nc1cccn(C(CC2CC2)C(=O)N[C@@H](C[C@@H]2CCNC2=O)C(=O)C(=O)NCc2ccccc2)c1=O` (mixture of isomers), the EC50 in the data set on SARS-CoV-2 [22] was 4 µM.
